Experimental data gathered from unrelated publications.
Target: Homeodomain-interacting protein kinase 1 (HIPK1, Homo sapiens, UniProt Q86Z02)

SMILES	effect on	action	technique	concentration	quantity	result
CCCCC(=O)Nc1ccc(-c2ccc3ncn(CCC)c(=O)c3c2)cn1	binding	–	competition with immobilised ligand	0.5 µM	remaining binding	88%
C=CC(=O)N1CCC[C@@H](n2nc(-c3ccc(Oc4ccccc4)cc3)c3c(N)ncnc32)C1	enzyme activity	inhibitor	–	1 µM	inhibition	22%
C#Cc1cc(-c2cc(Nc3nc(N[C@@H](C)c4ccc(F)cn4)ncc3Cl)n[nH]2)ccc1C=O	enzyme activity	inhibitor	–	0.2 µM	inhibition	22.6%
C=CC(=O)N1CCC([C@@H]2CCNc3c(C(N)=O)c(-c4ccc(Oc5ccccc5)cc4)nn32)CC1	enzyme activity	inhibitor	–	1 µM	inhibition	26%
Cc1ccc(NC(=O)c2ccnc(C(F)(F)F)c2)cc1-c1cc(OCCO)nc(N2CCOCC2)c1	binding	–	competition with immobilised ligand	1 µM	remaining binding	93%
COc1ccc2oc(-c3ccc4nc(N)oc4c3)c/c(=N\c3ccccc3NC(=O)CCN)c2c1	binding	–	–	1 µM	remaining binding	103%
C[C@H]1CC[C@H](n2c3cnccc3c3cnc(Nc4ccc5c(n4)CCN(C(=O)CO)C5)nc32)CC1	binding	–	competition with immobilised ligand	1 µM	remaining binding	45%
C1=C/COCc2cc(ccc2OCCN2CCCC2)Nc2nccc(n2)-c2cccc(c2)COC/1	binding	–	–	0.1 µM	remaining binding	6.7%
